Test results reported in ChEMBL document CHEMBL4308856, “Novel 5-(quinuclidin-3-ylmethyl)-1,2,4-oxadiazoles to investigate the activation of the α7 nicotinic acetylcholine receptor subtype: Synthesis and electrophysiological evaluation” (Eur J Med Chem, 2018).
Active and inactive are the calls of the source. No cut-off for these calls is given here.

Key:
Format in all cases: cell-based
[1] = biological target: T1, Neuronal acetylcholine receptor subunit alpha-7 (Homo sapiens, UniProt P36544); test: Partial agonist activity at human alpha7 nAChR expressed in Xenopus laevis oocytes assessed as increase in peak current amplitude at 30 uM at -60 mV holding potential treated for 12 secs followed by compound washout for 181 secs by whole cell two electrode voltage-clamp assay relative to ACh
How it was run: (§1)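 Human α7 nAChR expressed in Xenopus laevis oocytes, two-electrode voltage clamp at −60 mV with 3 M KCl electrodes. Ringer's with atropine, pH 7.2, perfused at 2 mL/min. Compound was applied at 30 μM for 12 s with a 181 s washout. Peak current and net charge were each normalized to the mean of two prior 60 μM ACh controls in the same oocyte; the peak/net-charge ratio was taken. Mean ± SEM, at least four oocytes.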

[2] = biological target: T1, Neuronal acetylcholine receptor subunit alpha-7; test: (§2) Partial agonist activity at human alpha7 nAChR expressed in Xenopus laevis oocytes assessed as increase in net charge at 30 uM at -60 mV holding potential treated for 12 secs followed by compound washout for 181 secs by whole cell two electrode voltage-clamp assay relative to ACh; how it was run: as §1
[3] = biological target: T1, Neuronal acetylcholine receptor subunit alpha-7; test: (§3) Ratio of partial agonist activity at human alpha7 nAChR expressed in Xenopus laevis oocytes assessed as increase in peak current amplitude relative to ACh to partial agonist activity at human alpha7 nAChR expressed in Xenopus laevis oocytes assessed as increase in net charge relative to ACh; how it was run: as §1
[4] = biological target: T1, Neuronal acetylcholine receptor subunit alpha-7; test: as §2, with “Silent agonist activity” for “Partial agonist activity”, “181 secs in presence of type 2 PAM PNU-120596 by whole” for “181 secs by whole”
How it was run: (§4)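 α7 (human) expressed in Xenopus oocytes, voltage-clamped at −60 mV, Ringer's pH 7.2 with atropine at 2 mL/min. Compound (3, 10 or 30 μM) was co-applied with PNU-120596 for 12 s, then washed out for 181 s. Net charge was expressed relative to the mean of two preceding 60 μM ACh control responses in the same oocyte. Mean ± SEM, at least four oocytes.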

[5] = biological target: T1, Neuronal acetylcholine receptor subunit alpha-7; test: as §3, with “of Silent” for “of partial”, “in net charge in presence of type 2 PAM PNU-120596” for “in peak current amplitude”
How it was run: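 PNU effectiveness: net-charge response of human α7 nAChR (Xenopus oocytes, −60 mV clamp) to compound co-applied with 10 μM PNU-120596, divided by the response to compound alone. Both responses were normalized to 60 μM ACh controls, with 12 s applications and 181 s washout.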

[6] = biological target: T1, Neuronal acetylcholine receptor subunit alpha-7; test: (§5) Silent agonist activity at human alpha7 nAChR expressed in Xenopus laevis oocytes assessed as increase in net charge at 3 to 10 uM at -60 mV holding potential treated for 12 secs followed by compound washout for 181 secs in presence of type 2 PAM PNU-120596 by whole cell two electrode voltage-clamp assay relative to ACh; how it was run: as §4
[7] = biological target: T1, Neuronal acetylcholine receptor subunit alpha-7; test: Partial agonist activity at human alpha7 nAChR expressed in Xenopus laevis oocytes at -60 mV holding potential treated for 12 secs followed by compound washout for 181 secs by whole cell two electrode voltage-clamp assay relative to ACh
[8] = biological target: T1, Neuronal acetylcholine receptor subunit alpha-7; test: Partial agonist activity at human alpha7 nAChR expressed in Xenopus laevis oocytes assessed as increase in net charge at 3 uM at -60 mV holding potential treated for 12 secs followed by compound washout for 181 secs by whole cell two electrode voltage-clamp assay relative to ACh
How it was run: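 Human α7 nAChR in Xenopus oocytes under two-electrode voltage clamp at −60 mV, perfused with Ringer's (pH 7.2, atropine) at 2 mL/min. Compound was given alone at 3 μM as a 12 s application followed by 181 s washout. Net-charge response was normalized to the average of two initial 60 μM ACh controls from the same oocyte.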

[9] = biological target: T1, Neuronal acetylcholine receptor subunit alpha-7; test: as §5, with “3” for “3 to 10”; how it was run: as §4
[10] = biological target: T1, Neuronal acetylcholine receptor subunit alpha-7; test: Antagonist activity at human alpha7 nAChR expressed in Xenopus laevis oocytes assessed as inhibition of post control Ach-induced response by measuring residual activity at 30 uM at -60 mV holding potential treated for 12 secs followed by compound washout for 181 secs by whole cell two electrode voltage-clamp assay (Rvb =60%)
[11] = biological target: T1, Neuronal acetylcholine receptor subunit alpha-7; test: Antagonist activity at human alpha7 nAChR expressed in Xenopus laevis oocytes assessed as Ach-induced response by measuring residual activity at 30 uM at -60 mV holding potential treated for 12 secs followed by compound washout for 181 secs by whole cell two electrode voltage-clamp assay (Rvb =60%)
[12] = biological target: T2, Neuronal acetylcholine receptor; alpha3/beta4 (Homo sapiens) (UniProt P30926+P32297); test: Antagonist activity at human alpha3beta4 nAChR expressed in Xenopus laevis oocytes assessed as inhibition of Ach-induced channel activation at 30 uM at -60 mV holding potential treated for 6 secs followed by compound washout for 241 secs by whole cell two electrode voltage-clamp assay
[13] = biological target: T2, Neuronal acetylcholine receptor; alpha3/beta4 (Homo sapiens); test: Antagonist activity at human alpha3beta4 nAChR expressed in Xenopus laevis oocytes assessed as inhibition of post-control Ach-induced channel activation at 30 uM at -60 mV holding potential treated for 6 secs followed by compound washout for 241 secs by whole cell two electrode voltage-clamp assay
[14] = biological target: T1, Neuronal acetylcholine receptor subunit alpha-7; test: as §5, with “at” for “at 3 to”; how it was run: as §4

T1 sequence (P36544 whole entry, the tested form may be a part): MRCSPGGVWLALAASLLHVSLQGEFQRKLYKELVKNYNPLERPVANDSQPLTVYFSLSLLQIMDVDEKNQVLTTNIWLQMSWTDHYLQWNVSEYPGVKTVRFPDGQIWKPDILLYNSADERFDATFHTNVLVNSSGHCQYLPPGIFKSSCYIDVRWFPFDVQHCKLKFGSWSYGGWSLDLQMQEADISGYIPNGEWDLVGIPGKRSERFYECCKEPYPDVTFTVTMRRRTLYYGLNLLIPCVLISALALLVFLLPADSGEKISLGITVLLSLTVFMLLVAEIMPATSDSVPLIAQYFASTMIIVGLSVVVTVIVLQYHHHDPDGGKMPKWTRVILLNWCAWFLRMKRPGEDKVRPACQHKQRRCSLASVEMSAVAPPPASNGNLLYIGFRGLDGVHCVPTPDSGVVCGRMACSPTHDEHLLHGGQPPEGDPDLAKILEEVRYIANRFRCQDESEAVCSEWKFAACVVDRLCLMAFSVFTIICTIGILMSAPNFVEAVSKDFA

| SMILES | fold change (FC) [1] | fold change (FC) [2] | Ratio [3] | fold change (FC) [4] | Ratio [5] | Activity [6] | EC50 [7] [µM] | fold change (FC) [8] | fold change (FC) [9] | Activity [10] [%] | Activity [11] [%] | inhibition [12] | inhibition [13] | fold change (FC) [6] | Activity [14] | Activity [9] |
| --- | --- | --- | --- | --- | --- | --- | --- | --- | --- | --- | --- | --- | --- | --- | --- | --- |
| COc1cccc(-c2noc(CC3CN4CCC3CC4)n2)c1 (configuration not stated) | 1.42 | 0.511 | 2.77 | 1 | 2 | – | – | – | – | – | – | – | – | – | – | – |
| C[N+]12CCC(CC1)C(Cc1nc(-c3cccc(Cl)c3)no1)C2 (configuration not stated) | 0.293 | 0.151 | 1.94 | 0.7 | 5 | – | – | – | – | – | – | – | – | – | – | – |
| COc1ccc(-c2noc(CC3C[N+]4(C)CCC3CC4)n2)cc1 (configuration not stated) | 0.051 | 0.075 | 0.68 | 2.2 | 29 | Active | – | – | – | – | – | – | – | – | – | – |
| c1cncc(-c2noc(CC3CN4CCC3CC4)n2)c1 (configuration not stated) | 0.867 | 0.483 | 1.8 | 13.7 | 28 | – | – | – | – | – | – | – | – | – | – | – |
| C[N+]12CCC(CC1)C(Cc1nc(-c3cccc(Br)c3)no1)C2 (configuration not stated) | 0.44 | 0.177 | 2.49 | 0.3 | 2 | – | – | – | – | – | – | – | – | – | – | – |
| c1coc(-c2noc(CC3CN4CCC3CC4)n2)c1 (configuration not stated) | 2.14 | 0.575 | 3.73 | 32.3 | 56 | – | < 30 | 0.15 | – | – | – | – | – | – | – | – |
| c1ccc(-c2noc(CC3CN4CCC3CC4)n2)cc1 (configuration not stated) | 1.3 | 0.602 | 2.16 | 1.7 | 3 | – | < 30 | – | 17.4 | – | – | – | – | – | – | – |
| c1cc(-c2noc(CC3CN4CCC3CC4)n2)ccn1 (configuration not stated) | 0.553 | 0.703 | 0.79 | 25.5 | 36 | – | – | – | – | – | – | – | – | – | – | – |
| C[N+]12CCC(CC1)C(Cc1nc(-c3cccc(I)c3)no1)C2 (configuration not stated) | 0.866 | 0.239 | 3.62 | 0.3 | 1 | – | – | – | – | – | – | – | – | – | – | – |
| C[N+]12CCC(CC1)C(Cc1nc(-c3ccco3)no1)C2 (configuration not stated) | 0.01 | 0.014 | 0.71 | 27.9 | 1990 | – | – | – | – | – | – | – | – | – | – | – |
| C[N+]12CCC(CC1)C(Cc1nc(-c3ccncc3)no1)C2 (configuration not stated) | 0.034 | 0.047 | 0.72 | 2.6 | 55 | – | – | – | – | – | – | – | – | – | – | – |
| FC(F)(F)c1cccc(-c2noc(CC3CN4CCC3CC4)n2)c1 (configuration not stated) | 0.144 | 0.055 | 2.62 | 0.1 | 2 | – | – | – | – | – | – | – | – | – | – | – |
| Brc1cccc(-c2noc(CC3CN4CCC3CC4)n2)c1 (configuration not stated) | 0.92 | 0.274 | 3.36 | 0.5 | 2 | – | – | – | – | – | – | – | – | – | – | – |
| Ic1cccc(-c2noc(CC3CN4CCC3CC4)n2)c1 (configuration not stated) | 1.21 | 0.245 | 4.94 | 0.5 | 2 | – | – | – | – | – | – | – | – | – | – | – |
| Fc1cccc(-c2noc(CC3CN4CCC3CC4)n2)c1 (configuration not stated) | 2.05 | 0.458 | 4.47 | 0.9 | 2 | – | – | – | – | – | – | – | – | – | – | – |
| COc1ccc(-c2noc(CC3CN4CCC3CC4)n2)cc1 (configuration not stated) | 1.98 | 0.401 | 4.93 | 1.6 | 4 | – | < 30 | – | 4.4 | – | – | – | – | – | – | – |
| COc1cccc(-c2noc(CC3C[N+]4(C)CCC3CC4)n2)c1 (configuration not stated) | 0.119 | 0.129 | 0.92 | 1.8 | 14 | – | – | – | – | – | – | – | – | – | – | – |
| C[N+]12CCC(CC1)C(Cc1nc(-c3cccc(C(F)(F)F)c3)no1)C2 (configuration not stated) | 0.077 | 0.035 | 2.2 | 0.1 | 3 | – | – | – | – | 60 | 10 | Active | inactive | – | – | – |
| C[N+]12CCC(CC1)C(Cc1nc(-c3ccccc3)no1)C2 (configuration not stated) | 0.069 | 0.112 | 0.62 | 2.4 | 21 | – | – | – | – | – | – | – | – | – | – | – |
| Cc1cccc(-c2noc(CC3CN4CCC3CC4)n2)c1 (configuration not stated) | 2.11 | 0.434 | 4.85 | 77.3 | 178 | – | – | – | – | – | – | – | – | – | – | – |
| C[N+]12CCC(CC1)C(Cc1nc(-c3cccnc3)no1)C2 (configuration not stated) | 0.023 | 0.048 | 0.48 | 3.9 | 81 | – | – | – | – | – | – | – | – | – | – | – |
| C[N+]12CCC(CC1)C(Cc1nc(-c3cccc(F)c3)no1)C2 (configuration not stated) | 0.067 | 0.063 | 1.06 | 0.3 | 5 | – | – | – | – | – | – | – | – | – | – | – |
| c1csc(-c2noc(CC3CN4CCC3CC4)n2)c1 (configuration not stated) | 2.06 | 0.508 | 4.06 | 5 | 10 | – | < 30 | – | 13.4 | – | – | – | – | – | – | – |
| Cc1noc(CC2C[N+]3(C)CCC2CC3)n1 (configuration not stated) | 0.003 | 0.001 | 3 | 0.1 | 100 | – | – | – | – | – | – | – | – | – | – | – |
| Clc1cccc(-c2noc(CC3CN4CCC3CC4)n2)c1 (configuration not stated) | 1.2 | 0.32 | 3.76 | 0.6 | 2 | – | – | – | – | – | – | – | – | – | – | – |
| Cc1cccc(-c2noc(CC3C[N+]4(C)CCC3CC4)n2)c1 (configuration not stated) | 0.079 | 0.077 | 1.03 | 1.2 | 16 | – | – | – | – | – | – | – | – | 10.9 | inactive | – |
| C[N+]12CCC(CC1)C(Cc1nc(-c3cccs3)no1)C2 (configuration not stated) | 0.103 | 0.127 | 0.81 | 0.2 | 2 | – | – | – | – | – | – | – | – | – | – | – |
| Cc1noc(CC2CN3CCC2CC3)n1 (configuration not stated) | 0.026 | 0.042 | 0.62 | 5.1 | 121 | – | – | – | – | – | – | – | – | – | inactive | inactive |
